This passage reports Solubility, T1/2 and Relative solubility results from ChEMBL document CHEMBL1134208, “Controlled drug release: new water-soluble prodrugs of an HIV protease inhibitor” (Bioorg Med Chem Lett, 2001).

Holding throughout (assay type): ADME
Data set [1] is described as follows: Water solubility of prodrug was determined relative to KNI-727. The following applies: buffer. An outline of the steps:
(§1)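 Prodrug solution was passed through a membrane filter, and the dissolved prodrug concentration was then quantified by HPLC. Solubility was set against that of the parent drug measured the same way.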

Data set [2] can be described thus: Time required for 50% release of KNI-727 at 37 degree celsius. An outline of the steps: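 Prodrug added from a 0.5 mM DMSO stock to PBS (pH 7.4) and incubated at 37 °C. Aliquots taken at successive time points were injected directly onto HPLC with detection at 230 nm. Loss of prodrug and appearance of released parent were followed over time to give the half-life of release.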

Data set [3] can be described thus: Water solubility of prodrug was determined. The conditions noted are these: buffer. The essentials: as §1

Converted amounts (≈) assume the structure as drawn. Bounds are passed on as bounds.

What is called Solubility is how much of the substance goes into solution per volume. With `Cc1cccc(C)c1OCC(=O)N[C@@H](Cc1ccccc1)[C@H](OC(=O)CCCC(=O)NCCN)C(=O)N1CSC(C)(C)[C@H]1C(=O)NC(C)(C)C.Cl`, the Solubility in data set [1] came to 5130 mg/mL; in data set [3], 56.9 mg/mL. The T1/2 in data set [2] was 28 h.

Molecule `Cc1cccc(C)c1OCC(=O)N[C@@H](Cc1ccccc1)[C@H](OC(=O)CCC(=O)NCCN(C)C)C(=O)N1CSC(C)(C)[C@H]1C(=O)NC(C)(C)C.Cl` gave a T1/2 in data set [2] of 0.183 h. Besides, in data set [3], the Solubility was found to be 171.5 mg/mL.

On to `Cc1cccc(C)c1OCC(=O)N[C@@H](Cc1ccccc1)[C@H](OC(=O)CC(C)(C)C(=O)NCCN)C(=O)N1CSC(C)(C)[C@H]1C(=O)NC(C)(C)C.Cl`, for which the values for the Solubility in data set [1] and in data set [3] were 12300 mg/mL and 136.7 mg/mL, respectively. The T1/2 in data set [2] was under 0.017 h.

With `Cc1cccc(C)c1OCC(=O)N[C@@H](Cc1ccccc1)[C@H](OC(=O)CCC(=O)NCC(=O)O)C(=O)N1CSC(C)(C)[C@H]1C(=O)NC(C)(C)C`, the Relative solubility in data set [1] is 6.6. Moreover, the T1/2 in data set [2] stood at 18.7 h. The Solubility in data set [3] was 0.0735 mg/mL (≈ 103 µM).

In the case of `Cc1cccc(C)c1OCC(=O)N[C@@H](Cc1ccccc1)[C@H](OC(=O)CCC(=O)NCC(N)=O)C(=O)N1CSC(C)(C)[C@H]1C(=O)NC(C)(C)C`, in data set [1], the Relative solubility is 18.9. Moreover, in data set [2], the T1/2 is 0.333 h. Also, the Solubility in data set [3] amounted to 0.21 mg/mL (≈ 295 µM).

`Cc1cccc(C)c1OCC(=O)N[C@@H](Cc1ccccc1)[C@H](OC(=O)CCC(=O)NCCN)C(=O)N1CSC(C)(C)[C@H]1C(=O)NC(C)(C)C.Cl`: the Solubility stood at 10400 mg/mL in data set [1] and 115.4 mg/mL in data set [3]. The T1/2 in data set [2] came to 0.35 h.

With `Cc1cccc(C)c1OCC(=O)N[C@@H](Cc1ccccc1)[C@H](OC(=O)CCC(N)=O)C(=O)N1CSC(C)(C)[C@H]1C(=O)NC(C)(C)C`, in data set [1], the Relative solubility was found to be 8.1. The T1/2 in data set [2] was 16 h. Moreover, in data set [3], the Solubility came out at 0.0895 mg/mL (≈ 137 µM).

Consider `Cc1cccc(C)c1OCC(=O)N[C@@H](Cc1ccccc1)[C@H](OC(=O)CCC(=O)NCCC(=O)O)C(=O)N1CSC(C)(C)[C@H]1C(=O)NC(C)(C)C`, for which, in data set [2], the T1/2 amounted to 16.8 h.

Turning to `Cc1cccc(C)c1OCC(=O)N[C@@H](Cc1ccccc1)[C@H](OC(=O)CCC(=O)NCc1ccccc1)C(=O)N1CSC(C)(C)[C@H]1C(=O)NC(C)(C)C.Cl`, the T1/2 in data set [2] was 8.8 h. Besides, in data set [3], the Solubility was under 0.0111 mg/mL.
